Measurements taken from ChEMBL document CHEMBL1155233, “Structure mechanism insights and the role of nitric oxide donation guide the development of oxadiazole-2-oxides as therapeutic agents against schistosomiasis” (J Med Chem, 2009).
Calls of active or inactive are those of the source. No cut-off for these calls is given here.

Tests used:
[1] = test system: Schistosoma mansoni; test: Antischistosomal activity against Schistosoma mansoni assessed as induction of parasite mortality after 72 hrs; format: functional; parameters: concentration or dose not given beside the values
Method in brief: (§1)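 Cultured ex vivo worms were exposed to 10 μM compound. Worm effects were scored by visual examination at time points over a 72 h time-course.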

[2] = target: T1, Thioredoxin reductase 1, cytoplasmic (Rattus norvegicus, UniProt O89049); test: Inhibition of rat recombinant TrxR1 after 10 mins
T1 sequence (O89049 whole entry): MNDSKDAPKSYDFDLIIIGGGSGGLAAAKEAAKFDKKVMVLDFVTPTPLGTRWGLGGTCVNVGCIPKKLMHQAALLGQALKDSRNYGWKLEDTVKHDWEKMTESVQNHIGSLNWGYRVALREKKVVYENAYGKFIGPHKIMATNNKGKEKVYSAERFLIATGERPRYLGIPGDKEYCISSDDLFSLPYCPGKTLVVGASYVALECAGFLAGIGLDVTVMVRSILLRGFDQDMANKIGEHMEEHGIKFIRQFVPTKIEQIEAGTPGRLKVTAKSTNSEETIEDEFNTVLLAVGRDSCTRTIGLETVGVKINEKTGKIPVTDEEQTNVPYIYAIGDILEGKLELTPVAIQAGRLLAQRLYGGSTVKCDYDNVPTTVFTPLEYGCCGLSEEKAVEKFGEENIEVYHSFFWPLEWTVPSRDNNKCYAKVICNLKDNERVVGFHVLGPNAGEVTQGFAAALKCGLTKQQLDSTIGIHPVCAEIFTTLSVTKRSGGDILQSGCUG

[3] = target: T2, Glutathione reductase, mitochondrial (Homo sapiens, UniProt P00390); test: Inhibition of human recombinant GR after 15 mins in presence of NADPH
T2 sequence (P00390 whole entry): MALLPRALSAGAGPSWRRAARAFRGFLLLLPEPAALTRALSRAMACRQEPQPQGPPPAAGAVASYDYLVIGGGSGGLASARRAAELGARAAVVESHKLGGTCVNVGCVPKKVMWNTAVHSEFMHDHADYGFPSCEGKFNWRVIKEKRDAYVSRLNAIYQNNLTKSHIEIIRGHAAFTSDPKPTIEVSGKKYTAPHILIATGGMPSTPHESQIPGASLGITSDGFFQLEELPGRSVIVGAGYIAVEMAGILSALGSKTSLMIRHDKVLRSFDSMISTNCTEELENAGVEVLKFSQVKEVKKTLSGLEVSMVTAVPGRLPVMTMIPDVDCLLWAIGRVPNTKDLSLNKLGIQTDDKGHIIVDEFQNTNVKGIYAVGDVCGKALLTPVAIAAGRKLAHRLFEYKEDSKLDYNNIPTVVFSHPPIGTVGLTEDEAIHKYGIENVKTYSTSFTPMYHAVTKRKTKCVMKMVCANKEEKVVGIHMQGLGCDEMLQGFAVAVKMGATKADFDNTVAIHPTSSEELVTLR

[4] = Induction of nitric oxide release at 10 uM in presence of Schistosoma mansoni recombinant TGR; format: functional
[5] = test system: Schistosoma mansoni; test: Antischistosomal activity against Schistosoma mansoni assessed as induction of parasite mortality after 48 hrs; format: functional; parameters: concentration or dose not given beside the values; method in brief: as §1
[6] = test system: Schistosoma mansoni; test: Antischistosomal activity against Schistosoma mansoni assessed as parasite killing after 4 hrs; format: functional; method in brief: as §1
[7] = Induction of nitric oxide release at 10 uM in presence of Schistosoma mansoni recombinant TGR and NADPH; format: functional
[8] = Induction of nitric oxide release at 10 uM in presence of cysteine; format: physicochemical
[9] = test system: Schistosoma mansoni; test: Antischistosomal activity against Schistosoma mansoni assessed as induction of parasite sluggish movement after 16 hrs; format: functional, organism-based; method in brief: as §1
[10] = test system: Schistosoma mansoni; test: Antischistosomal activity against Schistosoma mansoni assessed as induction of parasite mortality after 24 hrs; format: functional; parameters: concentration or dose not given beside the values; method in brief: as §1
[11] = test system: Schistosoma mansoni; test: Antischistosomal activity against Schistosoma mansoni assessed as induction of parasite mortality after 8 hrs; format: functional; parameters: concentration or dose not given beside the values; method in brief: as §1
[12] = test system: Schistosoma mansoni; test: Antischistosomal activity against Schistosoma mansoni assessed as parasite killing after 2 hrs; format: functional, organism-based; method in brief: as §1
[13] = test system: Schistosoma mansoni; test: Antischistosomal activity against Schistosoma mansoni assessed as induction of parasite mortality after 16 hrs; format: functional; parameters: concentration or dose not given beside the values; method in brief: as §1
[14] = Reactivity with cysteine at 0.1 mM in 0.1M phosphate buffer assessed as amount of compound unreacted by HPLC
[15] = target: T3, Thioredoxin glutathione reductase (Schistosoma mansoni, UniProt Q962Y6); test: Inhibition of Schistosoma mansoni TGR
T3 sequence (Q962Y6 whole entry): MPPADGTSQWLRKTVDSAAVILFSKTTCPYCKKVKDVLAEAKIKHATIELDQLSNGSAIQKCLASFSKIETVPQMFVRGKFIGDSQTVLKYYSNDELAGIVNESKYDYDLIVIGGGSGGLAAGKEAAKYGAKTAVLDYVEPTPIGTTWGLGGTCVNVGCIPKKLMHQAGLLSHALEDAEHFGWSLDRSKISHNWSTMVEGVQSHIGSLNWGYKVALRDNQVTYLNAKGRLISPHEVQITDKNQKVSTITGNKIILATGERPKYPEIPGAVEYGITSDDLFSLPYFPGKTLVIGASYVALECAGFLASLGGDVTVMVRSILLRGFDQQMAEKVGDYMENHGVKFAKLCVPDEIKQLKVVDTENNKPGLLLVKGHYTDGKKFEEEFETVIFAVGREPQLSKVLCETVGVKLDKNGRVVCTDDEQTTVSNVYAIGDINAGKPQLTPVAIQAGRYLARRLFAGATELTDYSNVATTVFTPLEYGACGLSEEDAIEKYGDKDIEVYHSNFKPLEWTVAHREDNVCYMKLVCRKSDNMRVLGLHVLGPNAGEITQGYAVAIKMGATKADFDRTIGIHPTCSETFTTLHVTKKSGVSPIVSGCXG

[16] = Metabolic stability in human liver microsomes assessed as compound remaining over 60 mins in absence of NADPH; format: ADME, Microsome; conditions: read-out: Stability

| SMILES | Activity [1] | IC50 [2] [µM] | IC50 [3] [µM] | Activity [4] [%] | Activity [5] | Activity [6] | Activity [7] [%] | Activity [8] [%] | Activity [9] | Activity [10] | Activity [11] | Activity [12] | Activity [13] | Activity [14] | IC50 [15] [µM] | remaining at 1 h [16] [%] |
| --- | --- | --- | --- | --- | --- | --- | --- | --- | --- | --- | --- | --- | --- | --- | --- | --- |
| N#Cc1c(-c2ccc(Cl)cc2)no[n+]1[O-] | 100% | > 400 | > 50 | 2 | 60% | inactive | 16 | 61 | Active | 42% | inactive | inactive | – | – | – | – |
| N#Cc1nonc1-c1ccccc1 | – | – | – | < 1 | – | – | 3 | 7 | – | – | – | – | – | – | – | – |
| COc1cc(-c2no[n+]([O-])c2C#N)cc(OC)c1OC | 75% | 150 | > 50 | < 1 | 70% | inactive | 8 | 20 | Active | 40% | 7% | inactive | – | – | – | – |
| N#Cc1c(-c2cccc(Br)c2)no[n+]1[O-] | 100% | 150 | > 50 | 2 | 100% | inactive | 19 | 70 | – | 100% | 20% | inactive | 39% | – | – | – |
| N#Cc1no[n+]([O-])c1-c1ccccc1 | – | – | – | < 1 | – | – | 5 | 10 | – | – | – | – | – | Active | – | – |
| NC(=O)c1c(-c2ccccc2)no[n+]1[O-] | 100% | > 400 | > 50 | – | 100% | inactive | – | – | – | 60% | 12% | inactive | 27% | – | 17.8 | – |
| N#Cc1c(-c2csc(-c3no[n+]([O-])c3C#N)c2)no[n+]1[O-] | – | – | – | – | – | – | – | – | – | – | – | inactive | – | – | – | 52 |
| O=C(O)c1c(-c2ccccc2)no[n+]1[O-] | inactive | > 400 | > 50 | 2 | inactive | inactive | 7 | 10 | – | inactive | inactive | inactive | inactive | – | 0.63 | – |
| Cc1ccc(-c2no[n+]([O-])c2C#N)cc1 | 70% | > 400 | > 50 | 1 | 55% | inactive | 15 | 58 | – | 50% | inactive | inactive | 15% | – | – | – |
| N#Cc1c(-c2cccc(C(F)(F)F)c2)no[n+]1[O-] | 100% | 250 | > 50 | 2 | 100% | inactive | 20 | 78 | – | 54% | 7% | inactive | 25% | – | – | – |
| [O-][n+]1onc(-c2ccccc2)c1CO | – | > 400 | > 50 | – | – | – | – | – | – | – | – | – | – | – | – | – |
| N#Cc1c(-c2ccc(C(F)(F)F)cc2)no[n+]1[O-] | 100% | < 12.5 | 45.3 | 2 | 80% | inactive | 22 | 80 | – | 64% | 12% | inactive | 20% | – | – | – |
| O=C(c1cccs1)c1no[n+]([O-])c1C(=O)c1cccs1 | inactive | – | – | – | inactive | inactive | – | – | – | inactive | inactive | inactive | inactive | Active | 0.04 | – |
| COc1ccc(-c2no[n+]([O-])c2C#N)cc1 | 100% | > 400 | > 50 | 2 | 60% | inactive | 10 | 55 | – | 29% | inactive | inactive | 10% | – | – | – |
| N#Cc1c(-c2cccc([N+](=O)[O-])c2)no[n+]1[O-] | 21% | 150 | > 50 | 2 | 15% | inactive | 16 | 72 | Active | 10% | inactive | inactive | – | – | – | – |
| N#Cc1c(-c2ccc(F)cc2)no[n+]1[O-] | 100% | 300 | > 50 | < 1 | 100% | inactive | 13 | 50 | – | 72% | 5% | inactive | 15% | – | – | – |
| N#Cc1c(-c2ccco2)no[n+]1[O-] | 100% | 350 | > 50 | 2 | 100% | inactive | 16 | 60 | – | 70% | 10% | inactive | 40% | – | 2.8 | – |
| COc1ccccc1-c1no[n+]([O-])c1C#N | 60% | – | – | – | 50% | inactive | – | – | – | 40% | – | inactive | 11% | – | – | – |
| COc1cccc(-c2no[n+]([O-])c2C#N)c1 | 20% | > 400 | > 50 | 2 | 12% | inactive | 9 | 52 | – | 7% | inactive | inactive | inactive | – | – | – |
| N#Cc1c(-c2cccc(O)c2)no[n+]1[O-] | inactive | – | – | – | inactive | inactive | – | – | – | inactive | – | inactive | inactive | – | – | – |
| N#Cc1c(C(=O)c2cccs2)no[n+]1[O-] | inactive | – | – | – | inactive | inactive | – | – | – | inactive | inactive | inactive | inactive | Active | 0.063 | – |
